{"source": "ChEMBL document CHEMBL4261491", "about": "“Synthesis and synergistic antifungal effects of monoketone derivatives of curcumin against fluconazole-resistant Candida spp” (Medchemcomm, 2017)", "key": {"Pichia kudriavzevii [1]": {"system": "Pichia kudriavzevii", "assay": "Antifungal activity against fluconazole-resistant Candida krusei clinical isolate 2159 by broth microdilution method", "format": "functional", "in_short": "(§1)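 Broth microdilution per CLSI/NCCLS M27-A2 against FLC-resistant clinical isolates. MIC80 read for each compound alone and with fluconazole at 8.0 μg ml–1. C. albicans ATCC 90028 served as quality control. Curcumin was the positive control.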"}, "Candida albicans [2]": {"system": "Candida albicans", "assay": "Antifungal activity against fluconazole-resistant Candida albicans clinical isolate 103 by broth microdilution method", "format": "functional", "in_short": "as §1"}, "Candida tropicalis [3]": {"system": "Candida tropicalis", "assay": "Antifungal activity against fluconazole-resistant Candida tropicalis clinical isolate 087 by broth microdilution method", "format": "functional", "in_short": "as §1"}, "Candida tropicalis [4]": {"system": "Candida tropicalis", "assay": "Antifungal activity against fluconazole-resistant Candida tropicalis clinical isolate 087 at 1 ug/ml after 16 hrs by turbidity method", "format": "functional, organism-based", "in_short": "(§2)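 C. tropicalis 087 at 10^4 CFU ml–1 in RPMI 1640 in glass tubes. Compound (0–128 μg ml–1) and fluconazole (0–2 μg ml–1) were added alone or in combination. Tubes were shaken at 200 rpm at 30 °C for 16 h, and turbidity was inspected visually and photographed.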"}, "Candida tropicalis [5]": {"system": "Candida tropicalis", "assay": "Antifungal activity against fluconazole-resistant Candida tropicalis clinical isolate 087 assessed as fungal growth inhibition at 0.5 ug/ml after 48 hrs", "format": "functional, organism-based", "in_short": "(§3)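 C. tropicalis 087 was grown in RPMI 1640 at 30 °C for 48 h with fluconazole (0.25, 0.5, 1 μg ml–1) or compound (64, 128 μg ml–1), alone or combined. OD630 was read every 8 h to build growth curves. Three independent experiments, means ± SD.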"}, "Candida tropicalis [6]": {"system": "Candida tropicalis", "assay": "Antifungal activity against fluconazole-resistant Candida tropicalis clinical isolate 087 assessed as fungus with permeabilized membrane at 2 ug/ml after 12 hrs by propidium iodide staining-based flow cytometry (reference value: 7.22%)", "format": "functional"}, "Candida albicans [7]": {"system": "Candida albicans", "assay": "Antifungal activity against fluconazole-resistant Candida albicans clinical isolate 103 in presence of 8 ug/ml fluconazole by broth microdilution method", "format": "functional", "in_short": "as §1"}, "Candida tropicalis [8]": {"system": "Candida tropicalis", "assay": "Antifungal activity against fluconazole-resistant Candida tropicalis clinical isolate 087 in presence of 8 ug/ml fluconazole by broth microdilution method", "format": "functional", "in_short": "as §1"}, "Pichia kudriavzevii [9]": {"system": "Pichia kudriavzevii", "assay": "Antifungal activity against fluconazole-resistant Candida krusei clinical isolate 2159 in presence of 8 ug/ml fluconazole by broth microdilution method", "format": "functional", "in_short": "as §1"}, "Candida tropicalis [10]": {"system": "Candida tropicalis", "assay": "Antifungal activity against fluconazole-resistant Candida tropicalis clinical isolate 087 at 64 ug/ml after 16 hrs by turbidity method", "format": "functional, organism-based", "in_short": "as §2"}, "Candida tropicalis [11]": {"system": "Candida tropicalis", "assay": "Synergistic antifungal activity against fluconazole-resistant Candida tropicalis clinical isolate 087 at 4 ug/ml after 16 hrs in presence of fluconazole by turbidity method", "format": "functional, organism-based", "in_short": "as §2"}, "Candida tropicalis [12]": {"system": "Candida tropicalis", "assay": "Antifungal activity against fluconazole-resistant Candida tropicalis clinical isolate 087 assessed as fungal growth inhibition at 64 ug/ml after 48 hrs", "format": "functional, organism-based", "in_short": "as §3"}, "Candida tropicalis [13]": {"system": "Candida tropicalis", "assay": "Fungicidal activity against fluconazole-resistant Candida tropicalis clinical isolate 087 at 128 ug/ml after 48 hrs", "format": "functional, organism-based", "in_short": "as §3"}, "Candida tropicalis [14]": {"system": "Candida tropicalis", "assay": "Antifungal activity against fluconazole-resistant Candida tropicalis clinical isolate 087 assessed as apoptosis at 128 ug/ml after 48 hrs", "format": "functional, organism-based"}, "Candida tropicalis [15]": {"system": "Candida tropicalis", "assay": "Synergistic fungicidal activity against fluconazole-resistant Candida tropicalis clinical isolate 087 at 64 to 128 ug/ml after 48 hrs in presence of 1 ug/ml fluconazole", "format": "functional, organism-based", "in_short": "as §3"}, "Candida tropicalis [16]": {"system": "Candida tropicalis", "assay": "Antifungal activity against fluconazole-resistant Candida tropicalis clinical isolate 087 assessed as fungus with permeabilized membrane at 32 ug/ml after 12 hrs by propidium iodide staining-based flow cytometry (reference value: 7.22%)", "format": "functional"}, "Candida tropicalis [17]": {"system": "Candida tropicalis", "assay": "Synergistic antifungal activity against fluconazole-resistant Candida tropicalis clinical isolate 087 assessed as fungus with permeabilized membrane at 32 ug/ml after 12 hrs in presence of 2 ug/ml fluconazole by propidium iodide staining-based flow cytometry (reference value: 7.22%)", "format": "functional"}, "[18]": {"assay": "Cytotoxicity against HUVEC assessed as cell viability at 32 ug/ml after 24 hrs by MTT assay relative to control", "format": "cell-based", "conditions": "human, HUVEC cells; read-out: Activity", "in_short": "(§4)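 HUVECs grown in DMEM with 10% FCS and 100 μg ml–1 streptomycin, 5% CO2, 37 °C. Cells exposed to compounds at 16 and 32 μg ml–1 for 24 h, then incubated with MTT solution (5 mg ml–1) for 3 h. Optical density read at 570 nm. Viability expressed as percentage relative to drug-free control.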"}, "[19]": {"assay": "Cytotoxicity against HUVEC assessed as cell viability at 16 ug/ml after 24 hrs by MTT assay relative to control", "format": "cell-based", "conditions": "human, HUVEC cells; read-out: Activity", "in_short": "as §4"}}, "note": "The source made the active and inactive calls. No cut-off for these calls is given here."}
{"smiles": "OC(Cn1cncn1)(Cn1cncn1)c1ccc(F)cc1F", "note": "[FLUCONAZOLE]", "values": [{"measurement": "MIC80", "setting": "Pichia kudriavzevii [1]", "value": 128, "unit": "µg/mL"}, {"measurement": "MIC80", "setting": "Candida albicans [2]", "value": 128, "unit": "µg/mL"}, {"measurement": "MIC80", "setting": "Candida tropicalis [3]", "value": 128, "unit": "µg/mL"}, {"measurement": "Activity", "setting": "Candida tropicalis [4]", "value": "inactive"}, {"measurement": "growth inhibition (GI)", "setting": "Candida tropicalis [5]", "value": "Active"}, {"measurement": "Activity", "setting": "Candida tropicalis [6]", "value": 37.27, "unit": "%"}]}
{"smiles": "O=C(/C=C/c1ccc(O)c(O)c1)/C=C/c1ccc(O)c(O)c1", "values": [{"measurement": "MIC80", "setting": "Pichia kudriavzevii [1]", "value": 64, "unit": "µg/mL"}, {"measurement": "MIC80", "setting": "Candida albicans [2]", "value": 64, "unit": "µg/mL"}, {"measurement": "MIC80", "setting": "Candida tropicalis [3]", "value": 64, "unit": "µg/mL"}, {"measurement": "fractional inhibitory concentration index (FICI)", "setting": "Candida albicans [7]", "value": 0.125}, {"measurement": "MIC80", "setting": "Candida albicans [7]; Candida albicans, isolate 103", "value": 4, "unit": "µg/mL"}, {"measurement": "fractional inhibitory concentration index (FICI)", "setting": "Candida tropicalis [8]", "value": 0.125}, {"measurement": "MIC80", "setting": "Candida tropicalis [8]; Candida tropicalis, isolate 087", "value": 4, "unit": "µg/mL"}, {"measurement": "fractional inhibitory concentration index (FICI)", "setting": "Pichia kudriavzevii [9]", "value": 0.188}, {"measurement": "MIC80", "setting": "Pichia kudriavzevii [9]; Pichia kudriavzevii, isolate 2159", "value": 8, "unit": "µg/mL"}, {"measurement": "Activity", "setting": "Candida tropicalis [10]", "value": "Active"}, {"measurement": "Activity", "setting": "Candida tropicalis [11]", "value": "Active"}, {"measurement": "growth inhibition (GI)", "setting": "Candida tropicalis [12]", "value": "Active"}, {"measurement": "Activity", "setting": "Candida tropicalis [13]", "value": "Active"}, {"measurement": "Activity", "setting": "Candida tropicalis [14]", "value": "Active"}, {"measurement": "Activity", "setting": "Candida tropicalis [15]", "value": "Active"}, {"measurement": "Activity", "setting": "Candida tropicalis [16]", "value": 20.92, "unit": "%"}, {"measurement": "Activity", "setting": "Candida tropicalis [17]", "value": 72.79, "unit": "%"}, {"measurement": "viability at 24 h, 32 ug/ml", "setting": "[18]", "value": 75, "unit": "%"}, {"measurement": "viability at 24 h, 16 ug/ml", "setting": "[19]", "value": 91, "unit": "%"}]}
